ChEMBL document CHEMBL1629713, “Discovery of benzoylisoindolines as a novel class of potent, selective and orally active GlyT1 inhibitors” (Bioorg Med Chem Lett, 2010)
Converted amounts (≈) assume the structure as drawn.

Assays:
[1] = Aqueous solubility of the compound by lyophilisate solubility assay; type: physicochemical; details: buffer
Method in brief: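 LYSA: compound in DMSO solution lyophilized, then dissolved in 0.05 M phosphate buffer pH 6.5, stirred 1 h and shaken 2 h; solubility in µg/ml.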

Rattus norvegicus [2] = experiment: […] in rat striatum assessed as increase of glycine at 10 mg/kg, po after 3 hrs relative to basal level; type: functional
Method in brief: (§1)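 Rats dosed 10 mg/kg po, n = 6. Striatal extracellular fluid sampled for glycine over 3 h, expressed as maximal fold increase and fold increase at 3 h. Animals sacrificed at 3 h; plasma and brain drug levels measured at 3 h post dose.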

[3] = Drug level in rat plasma at 10 mg/kg after 3 hrs; type: ADME, organism-based; parameters: dose 10 mg/kg; method in brief: as §1
[4] = target: T1, Sodium- and chloride-dependent glycine transporter 1 (Homo sapiens, UniProt P48067); experiment: Inhibition of human GlyT1 expressed in CHO cells assessed as inhibition of [3H]glycine uptake by liquid scintillation counting; type: cell-based
T1 sequence (P48067 whole entry): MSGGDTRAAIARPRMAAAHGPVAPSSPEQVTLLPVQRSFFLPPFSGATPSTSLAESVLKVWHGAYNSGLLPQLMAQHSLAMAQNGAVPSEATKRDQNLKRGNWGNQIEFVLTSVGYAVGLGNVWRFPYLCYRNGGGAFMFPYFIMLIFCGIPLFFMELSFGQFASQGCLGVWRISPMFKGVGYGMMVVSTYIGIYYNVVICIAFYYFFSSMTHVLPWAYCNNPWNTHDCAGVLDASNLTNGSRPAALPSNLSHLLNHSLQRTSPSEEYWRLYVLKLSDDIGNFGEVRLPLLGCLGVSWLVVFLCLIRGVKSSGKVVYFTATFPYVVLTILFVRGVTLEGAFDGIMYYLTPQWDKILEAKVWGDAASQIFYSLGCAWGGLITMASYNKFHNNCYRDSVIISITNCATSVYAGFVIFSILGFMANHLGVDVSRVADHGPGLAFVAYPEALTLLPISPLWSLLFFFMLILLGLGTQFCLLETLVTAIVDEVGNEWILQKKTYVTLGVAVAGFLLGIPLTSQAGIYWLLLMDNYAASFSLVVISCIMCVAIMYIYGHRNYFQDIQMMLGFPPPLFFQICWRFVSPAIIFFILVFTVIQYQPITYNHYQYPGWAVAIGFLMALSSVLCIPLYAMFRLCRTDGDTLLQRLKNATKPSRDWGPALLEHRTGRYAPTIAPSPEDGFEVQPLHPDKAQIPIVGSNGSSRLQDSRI
Method in brief: (§2)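 [3H]-glycine uptake inhibition in cells transfected with human GlyT1 or human GlyT2 cDNA. EC50 values averaged from at least two independent experiments.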

[5] = target: T2, Sodium- and chloride-dependent glycine transporter 2 (Homo sapiens, UniProt Q9Y345); experiment: Inhibition of human GlyT2 expressed in CHO cells assessed as inhibition of [3H]glycine uptake by liquid scintillation counting; type: cell-based; method in brief: as §2
T2 sequence (Q9Y345 whole entry): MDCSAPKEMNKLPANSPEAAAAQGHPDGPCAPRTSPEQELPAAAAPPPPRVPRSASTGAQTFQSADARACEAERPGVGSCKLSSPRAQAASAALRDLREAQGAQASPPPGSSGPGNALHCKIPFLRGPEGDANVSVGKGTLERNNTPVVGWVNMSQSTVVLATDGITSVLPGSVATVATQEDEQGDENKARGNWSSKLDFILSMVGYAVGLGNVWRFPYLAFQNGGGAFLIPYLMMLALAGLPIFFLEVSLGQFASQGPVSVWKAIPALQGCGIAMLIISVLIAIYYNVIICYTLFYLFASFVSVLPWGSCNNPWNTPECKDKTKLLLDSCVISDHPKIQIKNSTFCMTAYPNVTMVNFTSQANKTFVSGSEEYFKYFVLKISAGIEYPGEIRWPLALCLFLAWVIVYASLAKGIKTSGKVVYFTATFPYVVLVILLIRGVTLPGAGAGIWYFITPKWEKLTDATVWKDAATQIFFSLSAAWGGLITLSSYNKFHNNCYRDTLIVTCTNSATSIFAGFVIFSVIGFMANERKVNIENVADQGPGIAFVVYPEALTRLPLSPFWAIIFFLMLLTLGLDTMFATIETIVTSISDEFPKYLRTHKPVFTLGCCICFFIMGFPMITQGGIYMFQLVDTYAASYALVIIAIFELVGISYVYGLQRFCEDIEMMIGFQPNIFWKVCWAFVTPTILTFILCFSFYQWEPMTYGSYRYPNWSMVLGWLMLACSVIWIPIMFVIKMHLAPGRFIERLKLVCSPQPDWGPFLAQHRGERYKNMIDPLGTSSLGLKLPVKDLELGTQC

[6] = Terminal half life in rat at 5.7 mg/kg, po; type: ADME, organism-based; parameters: dose 5.7 mg/kg, route oral; details: in vivo, read-out: beta t1/2 (converted)
Method in brief: (§3)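 Single-dose rat PK with iv doses of 1.7, 2.0 or 2.2 mg/kg and po doses of 2, 5.7 or 6.8 mg/kg. CL, Vss, oral bioavailability, terminal half-life and brain/plasma ratio determined; values averaged from two independent experiments.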

[7] = Clearance in rat at 1.7 mg/kg, iv; type: ADME, organism-based; parameters: dose 1.7 mg/kg, route intravenous; details: in vivo; method in brief: as §3
[8] = Drug level in rat brain at 10 mg/kg after 3 hrs; type: ADME, organism-based; parameters: dose 10 mg/kg; details: read-out: Drug uptake; method in brief: as §1
[9] = Intrinsic clearance in rat liver microsomes assessed per mg of protein; type: ADME, Microsome
Method in brief: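 Intrinsic clearance measured in rat liver microsomes, expressed as µL/min/mg protein.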

[10] = Volume of distribution at steady state in rat at 1.7 mg/kg, iv; type: ADME, organism-based; parameters: dose 1.7 mg/kg, route intravenous; details: in vivo, read-out: Vdss; method in brief: as §3
hERG (KCNH2) = hERG (KCNH2) (Homo sapiens, UniProt Q12809); experiment: Inhibition of human ERG at 10 uM by patch clamp assay
Method in brief: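 hERG block measured by patch clamp at 10 µM; values averaged from at least two independent experiments.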

Mus musculus = experiment: Antipsychotic activity in po dosed mouse assessed as inhibition of L-687414-induced hyperlocomotion after 60 mins; type: functional; details: 1 h, read-out: ID50 (the source's name)
Method in brief: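 Mice given compound orally, n = 8 per group; hyperlocomotion induced by L-687,414. Horizontal activity counts recorded over a 60-min period and reported as group means. ID50 (mg/kg) derived from dose-dependent inhibition of the L-687,414-induced response.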

[11] = Ratio of drug level in brain to plasma in rat at 5.7 mg/kg, po; type: ADME, organism-based; parameters: dose 5.7 mg/kg, route oral; details: read-out: BPR
[12] = Oral bioavailability in rat at 5.7 mg/kg; type: ADME, organism-based; details: in vivo; method in brief: as §3
Rattus norvegicus [13] = experiment: […] in rat striatum assessed as increase of glycine level at 10 mg/kg, po relative to basal level; type: functional; method in brief: as §1
[14] = Permeability of the compound by PAMPA; type: ADME; details: read-out: permeability
Method in brief: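 PAMPA: permeation constant Pe (10^-6 cm/s) measured through artificial membranes.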

[15] = Ratio of drug level in brain to plasma in rat; type: ADME; details: read-out: BPR
[16] = Volume of distribution in rat; type: ADME, organism-based; details: in vivo
[17] = Clearance in rat; type: ADME, organism-based; details: in vivo
[18] = Oral bioavailability in rat; type: ADME, organism-based; details: in vivo
[19] = Ratio of drug level in brain to plasma in rat at 2 mg/kg, po; type: ADME, organism-based; parameters: dose 2 mg/kg, route oral; details: read-out: BPR
[20] = Volume of distribution at steady state in rat at 2 mg/kg, iv; type: ADME, organism-based; parameters: dose 2 mg/kg, route intravenous; details: in vivo, read-out: Vdss; method in brief: as §3
[21] = Oral bioavailability in rat at 2 mg/kg; type: ADME, organism-based; details: in vivo; method in brief: as §3
[22] = Terminal half life in rat at 2 mg/kg, po; type: ADME, organism-based; parameters: dose 2 mg/kg, route oral; details: in vivo, read-out: beta t1/2 (converted); method in brief: as §3
[23] = Clearance in rat at 2 mg/kg, iv; type: ADME, organism-based; parameters: dose 2 mg/kg, route intravenous; details: in vivo; method in brief: as §3
Cytochrome P450 3A4 = Cytochrome P450 3A4 (Homo sapiens, UniProt P08684); experiment: Inhibition of CYP3A4; type: ADME
[24] = Intrinsic clearance in mouse liver microsomes assessed per mg of protein; type: ADME, Microsome
Cytochrome P450 2C9 = Cytochrome P450 2C9 (Homo sapiens, UniProt P11712); experiment: Inhibition of CYP2C9; type: ADME
[25] = target: T1, Sodium- and chloride-dependent glycine transporter 1; experiment: Inhibition of human GlyT1; method in brief: as §2
[26] = target: T2, Sodium- and chloride-dependent glycine transporter 2; experiment: Inhibition of human GlyT2; method in brief: as §2
Homo sapiens = species on record: Homo sapiens; experiment: Selectivity ratio of EC50 for human GlyT2 to EC50 for human GlyT1
Method in brief: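 Ratio of the two EC50s from a [³H]-glycine uptake inhibition assay run in cells transfected with human GlyT1 cDNA or human GlyT2 cDNA. Each EC50 is the average of at least two independent experiments.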

[27] = Intrinsic clearance in human liver microsomes assessed per mg of protein; type: ADME, Microsome
Cytochrome P450 2D6 = Cytochrome P450 2D6 (Homo sapiens, UniProt P10635); experiment: Inhibition of CYP2D6; type: ADME
[28] = Ratio of drug level in brain to plasma in rat at 6.8 mg/kg, po; type: ADME, organism-based; parameters: dose 6.8 mg/kg, route oral; details: read-out: BPR
[29] = Terminal half life in rat at 6.8 mg/kg, po; type: ADME, organism-based; parameters: dose 6.8 mg/kg, route oral; details: in vivo, read-out: beta t1/2 (converted); method in brief: as §3
[30] = Oral bioavailability in rat at 6.8 mg/kg; type: ADME, organism-based; details: in vivo; method in brief: as §3
[31] = Clearance in rat at 2.2 mg/kg, iv; type: ADME, organism-based; parameters: dose 2.2 mg/kg, route intravenous; details: in vivo; method in brief: as §3
[32] = Volume of distribution at steady state in rat at 2.2 mg/kg, iv; type: ADME, organism-based; parameters: dose 2.2 mg/kg, route intravenous; details: in vivo, read-out: Vdss; method in brief: as §3

Sequence of hERG (KCNH2) (Q12809 whole entry): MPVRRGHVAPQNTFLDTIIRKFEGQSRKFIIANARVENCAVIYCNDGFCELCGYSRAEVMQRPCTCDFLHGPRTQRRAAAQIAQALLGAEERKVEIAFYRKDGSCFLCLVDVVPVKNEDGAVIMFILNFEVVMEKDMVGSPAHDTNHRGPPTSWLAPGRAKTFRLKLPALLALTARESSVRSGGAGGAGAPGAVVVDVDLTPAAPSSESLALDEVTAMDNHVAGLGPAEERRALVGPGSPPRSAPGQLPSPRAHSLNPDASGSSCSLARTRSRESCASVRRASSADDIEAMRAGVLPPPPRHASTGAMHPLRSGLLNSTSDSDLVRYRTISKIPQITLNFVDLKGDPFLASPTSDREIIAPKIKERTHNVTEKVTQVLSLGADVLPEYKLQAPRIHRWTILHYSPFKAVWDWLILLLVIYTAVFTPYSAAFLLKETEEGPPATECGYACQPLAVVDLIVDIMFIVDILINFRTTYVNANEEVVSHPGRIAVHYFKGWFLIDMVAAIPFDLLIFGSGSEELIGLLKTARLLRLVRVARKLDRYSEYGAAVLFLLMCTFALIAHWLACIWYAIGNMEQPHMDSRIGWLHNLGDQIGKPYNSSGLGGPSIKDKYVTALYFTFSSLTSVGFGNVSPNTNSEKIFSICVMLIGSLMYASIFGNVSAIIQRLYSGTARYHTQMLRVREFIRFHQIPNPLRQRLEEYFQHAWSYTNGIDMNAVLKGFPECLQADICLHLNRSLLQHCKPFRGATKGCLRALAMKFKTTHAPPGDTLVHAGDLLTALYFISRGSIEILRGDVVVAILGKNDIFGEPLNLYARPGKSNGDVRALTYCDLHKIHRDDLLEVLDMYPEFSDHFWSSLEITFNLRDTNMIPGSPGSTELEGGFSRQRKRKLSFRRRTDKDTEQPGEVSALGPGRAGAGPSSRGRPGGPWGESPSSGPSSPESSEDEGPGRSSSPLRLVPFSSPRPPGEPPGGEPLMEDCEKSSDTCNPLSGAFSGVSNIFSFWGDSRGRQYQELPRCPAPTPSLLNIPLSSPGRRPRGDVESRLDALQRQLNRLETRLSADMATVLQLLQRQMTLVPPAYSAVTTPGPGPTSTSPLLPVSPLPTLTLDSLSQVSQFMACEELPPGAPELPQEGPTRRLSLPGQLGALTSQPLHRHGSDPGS
Sequence of Cytochrome P450 3A4 (P08684 whole entry): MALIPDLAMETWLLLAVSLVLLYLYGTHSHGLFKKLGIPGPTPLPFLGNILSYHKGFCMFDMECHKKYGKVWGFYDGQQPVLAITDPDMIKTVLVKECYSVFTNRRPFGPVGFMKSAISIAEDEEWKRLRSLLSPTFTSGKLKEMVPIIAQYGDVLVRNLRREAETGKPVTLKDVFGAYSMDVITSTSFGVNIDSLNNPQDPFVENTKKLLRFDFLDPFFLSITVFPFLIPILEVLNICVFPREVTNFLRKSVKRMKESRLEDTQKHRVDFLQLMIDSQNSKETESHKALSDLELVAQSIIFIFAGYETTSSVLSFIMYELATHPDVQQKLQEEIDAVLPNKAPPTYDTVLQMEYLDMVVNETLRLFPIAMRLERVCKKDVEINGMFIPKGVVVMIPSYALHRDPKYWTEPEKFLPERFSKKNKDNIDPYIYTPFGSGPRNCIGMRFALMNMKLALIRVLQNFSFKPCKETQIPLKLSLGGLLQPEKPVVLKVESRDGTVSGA
Sequence of Cytochrome P450 2C9 (P11712 whole entry): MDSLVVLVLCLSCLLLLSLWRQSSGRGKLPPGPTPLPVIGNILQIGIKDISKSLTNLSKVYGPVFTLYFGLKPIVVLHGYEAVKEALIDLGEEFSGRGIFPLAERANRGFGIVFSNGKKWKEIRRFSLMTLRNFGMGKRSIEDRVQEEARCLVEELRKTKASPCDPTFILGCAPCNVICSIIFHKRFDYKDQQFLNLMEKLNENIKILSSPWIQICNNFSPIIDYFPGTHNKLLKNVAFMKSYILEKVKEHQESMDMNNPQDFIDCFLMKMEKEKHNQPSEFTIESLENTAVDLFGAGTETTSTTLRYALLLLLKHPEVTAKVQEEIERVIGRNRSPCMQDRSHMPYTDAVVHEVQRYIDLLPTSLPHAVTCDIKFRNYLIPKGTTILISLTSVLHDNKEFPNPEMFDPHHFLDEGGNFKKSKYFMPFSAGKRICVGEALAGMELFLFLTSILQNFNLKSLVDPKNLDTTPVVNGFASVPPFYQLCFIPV
Sequence of Cytochrome P450 2D6 (P10635 whole entry): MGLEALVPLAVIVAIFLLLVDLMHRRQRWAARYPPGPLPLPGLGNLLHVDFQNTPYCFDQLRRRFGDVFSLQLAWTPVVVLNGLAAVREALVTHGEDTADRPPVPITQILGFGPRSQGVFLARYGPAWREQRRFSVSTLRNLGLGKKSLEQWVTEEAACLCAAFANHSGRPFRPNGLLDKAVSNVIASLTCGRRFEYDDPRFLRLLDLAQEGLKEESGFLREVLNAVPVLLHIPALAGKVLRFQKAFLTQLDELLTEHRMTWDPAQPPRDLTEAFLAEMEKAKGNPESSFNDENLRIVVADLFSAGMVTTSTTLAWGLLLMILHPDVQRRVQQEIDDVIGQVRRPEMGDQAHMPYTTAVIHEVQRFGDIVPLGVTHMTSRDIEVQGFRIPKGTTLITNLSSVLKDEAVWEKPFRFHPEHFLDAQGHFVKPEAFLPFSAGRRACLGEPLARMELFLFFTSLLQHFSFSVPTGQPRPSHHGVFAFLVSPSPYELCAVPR

SMILES	solubility [1]	fold change (FC) (Rattus norvegicus [2])	concentration at 3 h [3]	EC50 [4]	EC50 [5]	concentration at 3 h [8]	microsomal CLint [9]	inhibition at 10 µM (hERG (KCNH2))	ED50 (Mus musculus)	fold change (FC) (Rattus norvegicus [13])	Papp [14]	also measured
CC(C)Oc1ccc(S(C)(=O)=O)cc1C(=O)N1Cc2ccc(C3CCOCC3)cc2C1	191 µg/mL (≈ 431 µM)	1.5	279 ng/mL	28 nM	> 30000 nM	159 ng/mL	18.9 µL/min/mg	10%	0.5 mg/kg	1.9	4.2 ×10⁻⁶ cm/s	half-life [6]: 1.6 h; clearance [7]: 22 mL/min/kg; Vd [10]: 2 L/kg; Kp [11]: 0.6; bioavailability [12]: 40%
C[C@H](Oc1ccc(S(C)(=O)=O)cc1C(=O)N1Cc2ccc(C(F)(F)F)cc2C1)C(F)(F)F	1 µg/mL (≈ 2.08 µM)	–	–	21 nM	> 30000 nM	–	–	59%	2 mg/kg	–	0.7 ×10⁻⁶ cm/s	Kp [15]: 1; Vd [16]: 2.9 L/kg; clearance [17]: 1.7 mL/min/kg; bioavailability [18]: 23%
C[C@H](Oc1ccc(S(C)(=O)=O)cc1C(=O)N1Cc2ccc(-c3ccccc3)cc2C1)C(F)(F)F	4 µg/mL (≈ 8.17 µM)	–	–	13 nM	12000 nM	–	–	67%	6 mg/kg	–	2.6 ×10⁻⁶ cm/s	–
C[C@H](Oc1ccc(S(C)(=O)=O)cc1C(=O)N1Cc2cc(C(F)(F)F)cnc2C1)C(F)(F)F	280 µg/mL (≈ 580 µM)	1.8	2500 ng/mL	50 nM	> 30000 nM	500 ng/mL	1.9 µL/min/mg	12%	0.4 mg/kg	1.8	5 ×10⁻⁶ cm/s	Kp [19]: 0.2; Vd [20]: 1.4 L/kg; bioavailability [21]: 55%; half-life [22]: 6 h; clearance [23]: 1.7 mL/min/kg
C[C@H](Oc1ccc(S(C)(=O)=O)cc1C(=O)N1Cc2ccc(Cl)cc2C1)C(F)(F)F	< 1 µg/mL	–	–	–	–	–	–	–	20 mg/kg	–	4.4 ×10⁻⁶ cm/s	IC50 (Cytochrome P450 3A4): > 38000 nM; microsomal CLint [24]: 23.3 µL/min/mg; IC50 (Cytochrome P450 2C9): > 38000 nM; EC50 [25]: 135 nM; EC50 [26]: 30000 nM; Ratio EC50 (Homo sapiens): > 200; microsomal CLint [27]: 2.4 µL/min/mg; IC50 (Cytochrome P450 2D6): > 38000 nM
C[C@H](Oc1ccc(S(C)(=O)=O)cc1C(=O)N1Cc2ccc(C3CCOCC3)cc2C1)C(F)(F)F	76 µg/mL (≈ 153 µM)	2	480 ng/mL	14 nM	> 30000 nM	274 ng/mL	13.9 µL/min/mg	23%	0.5 mg/kg	2.1	3.3 ×10⁻⁶ cm/s	Kp [28]: 0.6; half-life [29]: 3.2 h; bioavailability [30]: 65%; clearance [31]: 21 mL/min/kg; Vd [32]: 3.7 L/kg
CC(C)Oc1ccc(S(C)(=O)=O)cc1C(=O)N1Cc2cc(C(F)(F)F)cnc2C1	114 µg/mL (≈ 266 µM)	–	–	70 nM	> 30000 nM	–	–	10%	1 mg/kg	–	4.1 ×10⁻⁶ cm/s	–
